MT stabilizer: microtubule stabilizers in HeLa cells, primary screen, imaging, high-content imaging | AID 2205, 2009 | HeLa tubulin immunostaining HCS, 24 h; share of cells brighter than vehicle mean+2SD | % tubulin-high responders, % at 10 µM | hit rate 0.83% among 200,000;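 active means plate Z-score above 3 for both tubulin-high and condensed-nucleus cell shares, with cell loss under 80%, at 10 µM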;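 further: anti alpha tubulin signal scored within the nucleus-defined area of each cell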
bCat nuc transl: modulators of beta-catenin nuclear translocation, primary screen, imaging, HeLa cells, immunofluorescence, high-content. hit rate 0.3% among 190,000. nuclear translocation activity, % at 5 µM. AID 1665, 2009;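 active means nuclear translocation activity above 50% at 5 µM, with a well cell count of 50 or more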;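 further: per-cell ratio of nuclear to cytoplasmic median beta-catenin stain intensity; plate controls were DMSO negative control for no effect and GSK-3 inhibitor IX positive control for full effect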
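Test system: human HeLa cells, endogenous beta-catenin. Times: 24 h compound exposure, 37°C. Measured by: beta-catenin immunofluorescence imaging with DAPI.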
ROMK primary: ROMK potassium channel modulators, primary screen, cell-based, thallium flux, MLSMR library. ATP-sensitive inward rectifier potassium channel 1 (Homo sapiens), P48048. hit rate 2% among 130,000. B-score at 10 µM. AID 1918, 2009. Tet-inducible ROMK, thallium flux fluorescence; actives lie on both sides;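 active means signal ratio slope over the read window, or its plate-corrected B-score, at least 3 SD from the plate mean, either direction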;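 further: B-score of the F/F0 ratio slope over 7 to 12 s after thallium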
Target sequence (P48048 whole entry, looked up): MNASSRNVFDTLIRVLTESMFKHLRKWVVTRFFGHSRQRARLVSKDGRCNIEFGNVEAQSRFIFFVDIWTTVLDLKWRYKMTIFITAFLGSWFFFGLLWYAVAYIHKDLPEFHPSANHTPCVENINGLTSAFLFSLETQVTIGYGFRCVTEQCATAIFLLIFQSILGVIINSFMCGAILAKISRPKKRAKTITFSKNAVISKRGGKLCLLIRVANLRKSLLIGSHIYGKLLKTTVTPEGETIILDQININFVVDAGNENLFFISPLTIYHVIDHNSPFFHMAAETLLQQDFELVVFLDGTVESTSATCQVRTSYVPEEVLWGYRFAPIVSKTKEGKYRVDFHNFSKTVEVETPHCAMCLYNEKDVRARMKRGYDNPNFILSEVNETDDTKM
Numbers without * were called inactive; / = no result given. In the library only some 1.9% were active in any assay of this set; here they are far more common.

SMILES	MT stabilizer	bCat nuc transl	ROMK primary
CC(C)CCN1CCN(CC#Cc2ccccc2)CC1CCO (centres undefined)	2.1	0.6	0.44
Cc1cccc(OCC(=O)N/N=C/c2ccc3c(c2)OCO3)c1	3.6	-1.6	-0.343
CCCc1[nH]nc2c1C(c1ccc(O)cc1OCC)C(C#N)=C(N)O2 (centres undefined)	4.7	2.6	-4.49*
Cc1ccc(N2/C(=N/c3nc(C)cc(C)n3)NC(=O)CC2C(=O)O)cc1 (centres undefined)	1.9	/	0.00973
COc1ccc(N2CCN(C(=S)NC(=O)c3cccs3)CC2)c([N+](=O)[O-])c1	2.8	-0.3	3.45*
COCCNC(=O)/C(C#N)=C/c1cc(Br)c(O)c(OC)c1	5.0	-1.4	-0.338
S=c1[nH]cnc2sc(-c3ccccc3)cc12	4.3	2.3	7.73*
CSc1ncc(CN2CCc3c([nH]c4ccccc34)C2c2cccc(O)c2)cn1 (centres undefined)	3.3	-2.9	/
Cc1ccccc1-c1nn(-c2ccc(F)cc2F)cc1CNC1CC1	3.3	-2.3	/
CCC(=Nc1ccccc1OC)C1=C(O)CC(c2ccccc2)CC1=O (centres undefined)	15.1*	32.5	2.21
O=C(O)CNS(=O)(=O)c1c(Cl)cccc1Cl	/	-3.1	/
CCOc1ccc(Br)cc1S(=O)(=O)Nc1ccc(NC(=O)c2ccccc2F)cc1	3.5	-1.5	0.269
CCc1ccc(NC(=O)CNS(=O)(=O)c2c(C)noc2C)cc1	5.3	-4.8	-0.00267
Cc1cccc(N2CCN(Cc3cn(C)nc3-c3ccccc3F)CC2)n1	33.6*	102.7*	0.0952
N#Cc1cc(-c2ccccc2)oc1NC(=O)c1ccccc1	44.0*	-3.3	-0.579
CCOc1cc(/C=N/NC(=O)C(=O)NC)cc(Br)c1O	3.7	/	/
CCN(CC)CCNC(=O)CNC(=S)N(CCCN1CCOCC1)Cc1cccs1	3.5	2.8	0.575
COC(=O)c1c(C)oc2ccc(N(C(=O)c3ccncc3)S(=O)(=O)c3ccc4ccccc4c3)cc12	27.3*	-0.6	/
O=C(NC1CCCCC1)N1CCC(c2nc(-c3ccc(S(=O)(=O)N4CCCC4)cc3)no2)CC1	35.1*	0.9	/
CN(Cc1ccon1)Cc1cn(C)nc1-c1cccc(Cl)c1	3.2	0.1	/
COC(=O)c1[nH]c2c(c1C)C(=O)CC(c1cc(OC)ccc1OC)C2 (centres undefined)	26.7*	-1.5	/
COc1ccc2c(C=O)cn(C)c2c1	0.9	0.0	0.34
O=C(Cc1cccc2ccccc12)NCCOc1ccccc1F	2.4	-1.8	-0.581
CCN(CC)c1ccc(/C=C(\C#N)c2ccccn2)cc1	21.5*	/	1.75
CCc1nnc(NC(=O)CSc2nnc(COc3ccc(C)cc3)n2-c2ccccc2)s1	33.2*	0.4	/
SMILES	MT stabilizer	bCat nuc transl	ROMK primary
N/C(=N\OC(=O)c1ccc(Cl)c(Cl)c1)c1ccccn1	4.5	-0.9	/
Cc1ccc(C(=O)NC2c3ccccc3-c3ccccc32)cc1	23.6*	106.4*	2.75
O=[N+]([O-])c1ccc(COc2ncnc3ccccc23)cc1	1.6	-3.1	-0.444
Cc1ccccc1Nc1cc(=O)oc2ccccc12	2.2	-8.1	-0.113
COc1ccc(Nc2cc(C)nc3ccccc23)cc1	1.4	-1.1	-1.89
COC(=O)CCN(C(=O)c1ccc(N2CCCC2)c([N+](=O)[O-])c1)c1ccccn1	5.3	-2.1	-0.63
COc1cccc(-c2cc(=O)c3cc(NC(=O)c4ccccc4)ccc3[nH]2)c1	15.2	/	1.77
CC(=O)NS(=O)(=O)c1ccc(NC(=O)c2ccc3c(c2)C(=O)N(CCC(C)C)C3=O)cc1	1.5	/	-0.515
CN1CCN(c2ccc([N+](=O)[O-])cc2C(=O)N2CCOCC2)CC1	2.8	-0.4	/
COCc1ccc(C(=O)N2CCCC(CCC(=O)NCc3ccccc3F)C2)o1 (centres undefined)	23.5*	40.9	0.578
Cc1ccc2[nH]c3c(c2c1)CN(C(=O)CN1c2ccc(F)cc2CCC1C)CC3 (centres undefined)	37.8*	30.3	/
Nc1nc(-c2ccc(F)cc2)cc(C(F)(F)F)n1	1.8	-2.9	-0.111
CC(C)(C)N1CC(OC(N)=O)C1	/	-0.5	/
CCOc1ccc(-c2nc(N)ncc2Oc2ccccc2Br)c(O)c1	2.1	/	1.61
COC(=O)N/N=C/c1cn(Cc2ccccc2Cl)c2ccccc12	2.0	-1.9	-1.05
Cn1cccc1/C=C1\SC(=Nc2ccc(O)cc2)NC1=O	/	82.7*	-0.548
c1ccc(Cn2cc(CNc3ccccc3)nn2)cc1	/	1.3	/
Cc1c(C(=O)Nc2ccc3c4c(cccc24)CC3)cccc1[N+](=O)[O-]	21.8*	-2.4	-0.0538
Cc1ccc(C)c(N2CCN(C(=O)c3ccc(CS(=O)(=O)c4ccccc4C)o3)CC2)c1	19.3	/	/
Nc1ccc(S(=O)(=O)NC2=NCCCCC2)cc1N	2.9	-1.2	-0.425
COc1ccc(C2=Nn3c(nnc3-c3ccncc3)SC2)cc1OC	4.6	5.2	-0.446
CS(=O)(=O)c1nc(-c2cccs2)cc(C(F)(F)F)n1	1.1	-1.9	-4.25*
CC(C)C[C@@H]1NC(=O)[C@H](CO)NC(=O)c2cc([N+](=O)[O-])cc(I)c2OCC[C@@H](C(N)=O)NC1=O	3.1	/	0.493
Cc1cccc(Nc2nc(-c3ccc4c(c3)OCCO4)cs2)c1	18.4*	-0.9	1.14
CCOc1cc(-c2c(C#N)c(N)nc3c2CCc2ccccc2-3)ccc1O	23.1	-2.3	1.09
SMILES	MT stabilizer	bCat nuc transl	ROMK primary
O=[N+]([O-])c1ccc(OCCO)c(P(=O)(c2ccccc2)c2ccccc2)c1	/	0.4	-0.669
O=C(C1CC1)N1CCC(c2nc(-c3ccc(S(=O)(=O)N4CCCC4)cc3)no2)CC1	1.2	/	-0.3
O=C1CC(c2ccccc2)CC2=C1CN(C1CCCCC1)CN2 (centres undefined)	50.8*	-4.4	/
C=CCOC(=O)C1=C[C@@H](c2ccc(Br)cc2)C[C@@H](OCc2ccc(CO)cc2)O1	2.6	-1.6	/
Nc1cc2c(cc1C(=O)c1ccccc1F)OCCO2	2.6	-1.0	-0.0162
CN(Cc1ccccc1)C(=O)COC(=O)c1ccc(S(=O)(=O)N(C)C)cc1	4.5	-3.3	-0.237
Cn1cc(CN2CCC(C(=O)N3CCCCC3)CC2)c(-c2ccccc2F)n1	4.5	1.3	0.728
COc1cc(/C=N/NC(=O)c2cccc([N+](=O)[O-])c2)ccc1OCc1ccccc1	2.8	-5.0	/
CCOC(=O)c1c(C)[nH]c(C(=O)CC(=O)OC)c1C	1.7	1.2	0.319
COc1ccc(CSc2nc3ccccc3c(=O)n2CCCN2CCOCC2)cc1F	3.7	-0.3	-0.57
CC(C)Nc1nnc(SCC(=O)NCc2ccc3c(c2)OCO3)s1	1.1	-0.1	-0.0611
Cc1ccc(C(=O)NCc2nnc(SCC(=O)NC(C)c3ccccc3)n2C)cc1 (centres undefined)	3.3	2.1	-0.109

Screening data: PubChem BioAssay, several laboratories
